Data set [1] concerns Eleusine indica. The experiment in a line: Herbicidal activity against Eleusine indica assessed as inhibition of fresh weed plant weights at 300 g ai/ha using pre-emergence treatment protocol under field trials conditions measured 30 days post soil treatment relative to untreated control. It counts as functional. To be noted: 720 h. In short, it runs like this: (§1)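 Field pre-emergence trial. Treatments were applied to the soil surface within 24 h after maize planting, at 300, 400, 600 and 800 g a.i. ha^-1. Fresh weight of aerial plant parts was measured 30 days later, and percent inhibition calculated relative to the water-sprayed control.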

The test system of data set [2] is Eleusine indica. Briefly: Herbicidal activity against Eleusine indica assessed as inhibition of fresh weed plant weights at 400 g ai/ha using pre-emergence treatment protocol under field trials conditions measured 30 days post soil treatment relative to untreated control. The format is functional. The conditions noted are these: 720 h. Put shortly:
as §1

For data set [3], the system named is Echinochloa crus-galli. Briefly: Herbicidal activity against Echinochloa crus-galli (barnyard grass) assessed as inhibition of root growth at […] measured 7 days post treatment. To be noted: 168 h, read-out: GI. Also on record: dose or concentration left out as unconfirmed. It counts as functional.
Data set [4] has as its system Zea mays. The experiment in a line: Toxicity against Zea mays var. SHEN DAN 17 (maize) assessed induction of crop injury at 400 g ai/ha using pre-emergence treatment protocol under field trials conditions measured 30 days post soil treatment. It counts as organism-based. The conditions noted are these: in vivo, other, 720 h. In short, it runs like this: (§2)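 Pre-emergence application to soil surface within 24 h after maize planting, at 300, 400, 600 or 800 g a.i. ha^-1. Fresh weight of aerial plant parts measured 30 days later; percentage inhibition calculated relative to water-sprayed control.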

In data set [5] the test system is Eleusine indica. The experiment in a line: Herbicidal activity against Eleusine indica assessed as inhibition of fresh weed plant weights at 800 g ai/ha using pre-emergence treatment protocol under field trials conditions measured 30 days post soil treatment relative to untreated control. The format is functional. To be noted: 720 h. In short, it runs like this:
as §1

Data set [6] deals with Eleusine indica. The experiment in a line: Herbicidal activity against Eleusine indica assessed as inhibition of fresh weed plant weights at 600 g ai/ha using pre-emergence treatment protocol under greenhouse conditions relative to untreated control. It counts as functional. Put shortly:
(§3)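 Pre-emergence test in plastic pots kept in a greenhouse at 22-25 °C. Fresh weight of aerial plant parts was measured 20 days later, and percent inhibition calculated relative to water-sprayed controls. Metolachlor served as the positive control. Three replicates were run per concentration.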

The subject of data set [7] is Portulaca oleracea. Briefly: Herbicidal activity against Portulaca oleracea assessed as inhibition of fresh weed plant weights at 800 g ai/ha using pre-emergence treatment protocol under field trials conditions measured 30 days post soil treatment relative to untreated control. It counts as functional. To be noted: 720 h. Put shortly:
as §1

Data set [8] relates to Eleusine indica. The experiment in a line: Herbicidal activity against Eleusine indica assessed as inhibition of fresh weed plant weights at 150 g ai/ha using pre-emergence treatment protocol under greenhouse conditions relative to untreated control. It counts as functional. Put shortly:
as §3

Data set [9] relates to Zea mays. The experiment in a line: Toxicity against Zea mays var. SHEN DAN 17 (maize) assessed induction of crop injury at 300 g ai/ha using pre-emergence treatment protocol under field trials conditions measured 30 days post soil treatment. To be noted: in vivo, other, 720 h. The format is organism-based. Put shortly:
as §2

Data set [10] relates to Portulaca oleracea. The experiment in a line: Herbicidal activity against Portulaca oleracea assessed as inhibition of fresh weed plant weights at 150 g ai/ha using pre-emergence treatment protocol under greenhouse conditions relative to untreated control. It counts as functional. Put shortly:
as §3

Data set [11] deals with Zea mays. The experiment in a line: Toxicity against Zea mays var. SHEN DAN 17 (maize) assessed as inhibition of fresh weed plant weights at 600 g ai/ha using pre-emergence treatment protocol under greenhouse conditions relative to untreated control. It counts as organism-based. To be noted: in vivo, other. In short, it runs like this: as §3
The test system of data set [12] is Echinochloa crus-galli. Briefly: Herbicidal activity against Echinochloa crus-galli (barnyard grass) assessed as inhibition of fresh weed plant weights at 600 g ai/ha using pre-emergence treatment protocol under greenhouse conditions relative to untreated control. The format is functional. In short, it runs like this:
as §3

For the next data set, the system named is Digitaria sanguinalis. Briefly: Herbicidal activity against Digitaria sanguinalis (hairy crabgrass) assessed as inhibition of fresh weed plant weights at 800 g ai/ha using pre-emergence treatment protocol under field trials conditions measured 30 days post soil treatment relative to untreated control. It counts as functional. The conditions noted are these: 720 h. Put shortly: as §1

The test system of data set [13] is Portulaca oleracea. The experiment in a line: Herbicidal activity against Portulaca oleracea assessed as inhibition of fresh weed plant weights at 600 g ai/ha using pre-emergence treatment protocol under greenhouse conditions relative to untreated control. The format is functional. In short, it runs like this:
as §3

The subject of data set [14] is Echinochloa crus-galli. Briefly: Herbicidal activity against Echinochloa crus-galli (barnyard grass) assessed as inhibition of fresh weed plant weights at 150 g ai/ha using pre-emergence treatment protocol under greenhouse conditions relative to untreated control. The format is functional. In short, it runs like this: as §3
Data set [15] deals with Eleusine indica. Briefly: Herbicidal activity against Eleusine indica assessed as inhibition of fresh weed plant weights at 600 g ai/ha using pre-emergence treatment protocol under field trials conditions measured 30 days post soil treatment relative to untreated control. It counts as functional. To be noted: 720 h. Put shortly:
as §1

In general, inhibition refers to how much of the control response was suppressed. Take `Cc1nn(CC(F)(F)F)c(CS(=O)(=O)C2=NOC(C)(C)C2)c1Cl`: the inhibition at 300 g/ha in the data set on Eleusine indica [1] came out at 97%. Besides, in the data set with Eleusine indica [2], the inhibition at 400 g/ha is 98%. For the same compound, in the data set on Echinochloa crus-galli [3], the inhibition of growth turned out to be 62%. Also, the Activity in the data set on Zea mays [4] and in the data set on Zea mays [9] was 0% in each case. In addition, the inhibition at 800 g/ha came to 99% in the data set with Eleusine indica [5], 100% with Portulaca oleracea [7] and 100% in the data set with Digitaria sanguinalis. The inhibition at 600 g/ha worked out at 100% with Eleusine indica [6], 100% in the data set with Echinochloa crus-galli [12], 99% with Portulaca oleracea [13] and 98% in the data set on Eleusine indica [15]. The inhibition at 150 g/ha with Eleusine indica [8] was 97%; with Portulaca oleracea [10] it was 70%; in the data set on Echinochloa crus-galli [14] it was 100%. Also, the “inhibition (INH)” value in the data set on Zea mays [11] is 1%.
